Activity calls are given as the source filed them. The calls are words filed in the database; no cut-off is given here.
Experiments:
[1] = Metabolic stability in human serum assessed as full length product remaining after 10 mins by HPLC; type: ADME, cell-free; conditions: read-out: Stability
Outline: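 About 0.5 A260 units compound in 1% human serum in PBS, 37 °C; aliquot taken at 10 min, analysed by anion-exchange HPLC for percent intact full-length product.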

[2] = molecular target: T1, Toll-like receptor 8 (Homo sapiens) (UniProt Q9NR97); assay: Activation of human TLR8 expressed in HEK293XL assessed as fold induction of NF-kappaB activity at 50 ug/ml after 18 hrs by reporter gene assay relative to control
T1 sequence (whole entry): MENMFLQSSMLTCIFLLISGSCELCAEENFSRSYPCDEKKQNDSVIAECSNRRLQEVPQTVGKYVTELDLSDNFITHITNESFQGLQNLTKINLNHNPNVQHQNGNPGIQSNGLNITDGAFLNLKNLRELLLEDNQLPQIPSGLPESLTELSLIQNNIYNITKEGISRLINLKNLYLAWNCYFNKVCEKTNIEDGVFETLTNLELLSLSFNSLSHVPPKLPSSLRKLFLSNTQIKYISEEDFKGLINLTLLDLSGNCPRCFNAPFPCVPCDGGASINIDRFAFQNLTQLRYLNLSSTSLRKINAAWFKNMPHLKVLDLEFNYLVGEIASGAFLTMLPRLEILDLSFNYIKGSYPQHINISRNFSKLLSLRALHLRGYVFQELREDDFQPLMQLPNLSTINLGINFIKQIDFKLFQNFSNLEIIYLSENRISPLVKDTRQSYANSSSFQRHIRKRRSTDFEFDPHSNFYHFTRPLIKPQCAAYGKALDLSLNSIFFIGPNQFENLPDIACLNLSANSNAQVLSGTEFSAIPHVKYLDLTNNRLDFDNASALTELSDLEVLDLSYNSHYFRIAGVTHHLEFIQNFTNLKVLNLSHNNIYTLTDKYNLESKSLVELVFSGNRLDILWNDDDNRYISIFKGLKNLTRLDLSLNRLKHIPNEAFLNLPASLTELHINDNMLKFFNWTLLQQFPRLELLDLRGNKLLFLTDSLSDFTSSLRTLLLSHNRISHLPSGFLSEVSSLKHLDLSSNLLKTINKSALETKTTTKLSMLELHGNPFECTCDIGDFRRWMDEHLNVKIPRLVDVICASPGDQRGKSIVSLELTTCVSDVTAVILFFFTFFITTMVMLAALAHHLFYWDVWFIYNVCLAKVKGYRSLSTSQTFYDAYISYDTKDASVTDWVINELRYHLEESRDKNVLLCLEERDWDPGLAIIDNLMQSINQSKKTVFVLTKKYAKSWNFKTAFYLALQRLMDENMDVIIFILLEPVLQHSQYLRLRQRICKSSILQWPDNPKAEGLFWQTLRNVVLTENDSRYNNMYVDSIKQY
Outline: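 HEK293 cells stably expressing human TLR7 or TLR8, transiently transfected with SEAP reporter plasmid; medium replaced, SIMRA compounds added, 18 h incubation. Supernatant SEAP measured by QuantiBlue; expressed as fold increase in NF-κB activity over PBS control. Tabulated data at 50 μg/mL, representative of three independent experiments.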

[3] = species on record: Homo sapiens; assay: Immunostimulatory activity in human pDC assessed as induction of IFNalpha at 100 ug/ml after 24 hrs; type: functional
Outline: (§1)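 Human pDCs plated at 1 × 10^6 cells/mL; compounds in PBS added, 37 °C for 24 h; supernatant cytokines/chemokines by human Luminex multiplex kit.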

[4] = tested on: PBMC; assay: Immunomodulatory activity in human PBMC assessed as induction of IFNalpha after 24 hrs; type: functional, cell-based
Outline: (§2)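 Human PBMCs plated at 5 × 10^6 cells/mL; compounds dissolved in PBS added at various concentrations, 37 °C for 24 h. Supernatant cytokines/chemokines quantified with human Luminex multiplex kit.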

[5] = tested on: PBMC; assay: Immunomodulatory activity in human PBMC assessed as induction of TNFalpha after 24 hrs; type: functional, cell-based; outline: as §2
[6] = tested on: PBMC; assay: Immunomodulatory activity in human PBMC assessed as induction of IL6 after 24 hrs; type: functional, cell-based; outline: as §2
[7] = tested on: PBMC; assay: Immunomodulatory activity in human PBMC assessed as induction of MIP1alpha after 24 hrs; type: functional, cell-based; outline: as §2
[8] = tested on: PBMC; assay: Immunomodulatory activity in human PBMC assessed as induction of IL10 after 24 hrs; type: functional, cell-based; outline: as §2
[9] = tested on: PBMC; assay: Immunomodulatory activity in human PBMC assessed as induction of MCP1 after 24 hrs; type: functional, cell-based; outline: as §2
[10] = tested on: PBMC; assay: Immunomodulatory activity in human PBMC assessed as induction of IL12 at 50 ug/ml after 24 hrs; type: functional, cell-based; outline: as §2
[11] = tested on: PBMC; assay: Immunomodulatory activity in human PBMC assessed as induction of TNFalpha at 50 ug/ml after 24 hrs; type: functional, cell-based; outline: as §2
[12] = tested on: PBMC; assay: Immunomodulatory activity in human PBMC assessed as induction of IFNalpha at 50 ug/ml after 24 hrs; type: functional, cell-based; outline: as §2
[13] = tested on: PBMC; assay: Immunomodulatory activity in human PBMC assessed as induction of MIP1alpha at 50 ug/ml after 24 hrs; type: functional, cell-based; outline: as §2
[14] = tested on: PBMC; assay: Immunomodulatory activity in human PBMC assessed as induction of MIP1beta at 50 ug/ml after 24 hrs; type: functional, cell-based; outline: as §2
[15] = tested on: PBMC; assay: Immunomodulatory activity in human PBMC assessed as induction of IP10 at 50 ug/ml after 24 hrs; type: functional, cell-based; outline: as §2
[16] = tested on: PBMC; assay: Immunomodulatory activity in human PBMC assessed as induction of MCP1 at 50 ug/ml after 24 hrs; type: functional, cell-based; outline: as §2
[17] = tested on: PBMC; assay: Immunomodulatory activity in human PBMC assessed as induction of IL6 at 50 ug/ml after 24 hrs; type: functional, cell-based; outline: as §2
[18] = tested on: PBMC; assay: Immunomodulatory activity in human PBMC assessed as induction of IL1-beta at 50 ug/ml after 24 hrs; type: functional, cell-based; outline: as §2
[19] = species on record: Homo sapiens; assay: Immunostimulatory activity in human pDC assessed as induction of IP10 at 100 ug/ml after 24 hrs; type: functional; outline: as §1
[20] = species on record: Homo sapiens; assay: Immunostimulatory activity in human pDC assessed as induction of IL6 at 100 ug/ml after 24 hrs; type: functional; outline: as §1
[21] = species on record: Homo sapiens; assay: Immunostimulatory activity in human mDC assessed as induction of IFNalpha at 100 ug/ml after 24 hrs; type: functional
Outline: (§3)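 Human mDCs isolated from PBMCs by CD19+ B-cell depletion then BDCA1 positive selection; plated at 1 × 10^6 cells/mL, compounds in PBS, 37 °C for 24 h; supernatant cytokines by human Luminex multiplex. Representative of four independent experiments.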

[22] = species on record: Homo sapiens; assay: Immunostimulatory activity in human mDC assessed as induction of IP10 at 100 ug/ml after 24 hrs; type: functional; outline: as §3
[23] = species on record: Homo sapiens; assay: Immunostimulatory activity in human mDC assessed as induction of IL12 at 100 ug/ml after 24 hrs; type: functional; outline: as §3
[24] = species on record: Homo sapiens; assay: Immunostimulatory activity in human mDC assessed as induction of IL6 at 100 ug/ml after 24 hrs; type: functional; outline: as §3
[25] = species on record: Homo sapiens; assay: Immunostimulatory activity in human mDC assessed as induction of TNFalpha at 100 ug/ml after 24 hrs; type: functional; outline: as §3
[26] = tested on: Mus musculus; assay: Immunomodulatory activity in C57BL/6 mouse assessed as induction of IL12 release at 25 mg/kg, sc after 2 hrs by ELISA; type: functional, organism-based; design: dose 25 mg/kg
Outline: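 Female C57BL/6 wild-type mice, 5–8 weeks old, n=3; compounds given subcutaneously at 10 or 25 mg/kg. Retro-orbital blood at 2 h; serum cytokines by mouse Luminex multiplex or IL-12 ELISA.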

remaining at 10 min [1]: 71%
fold change (FC) [2]: 1.7
Structure (SMILES): Nc1ccn([C@@H]2O[C@H](COP(=O)(S)O[C@H]3[C@@H](O)[C@H](n4cnc5c(N)ncnc54)O[C@@H]3CO)[C@@H](OP(=O)(S)OC[C@H]3O[C@@H](n4ccc(=O)[nH]c4=O)[C@H](O)[C@@H]3OP(=O)(S)OC[C@H]3O[C@@H](n4ccc5c(=O)[nH]c(N)nc54)[C@H](O)[C@@H]3OP(=O)(S)OC[C@H]3O[C@@H](n4ccc(N)nc4=O)[C@H](O)[C@@H]3OP(=O)(S)OC[C@H]3O[C@@H](n4ccc5c(=O)[nH]c(N)nc54)[C@H](O)[C@@H]3OP(=O)(S)OC[C@H]3O[C@@H](n4cnc5c(N)ncnc54)[C@H](O)[C@@H]3OP(=O)(S)OC[C@H]3O[C@@H](n4ccc5c(=O)[nH]c(N)nc54)[C@H](O)[C@@H]3OP(=O)(S)OC[C@H]3O[C@@H](n4ccc(N)nc4=O)[C@H](O)[C@@H]3OP(=O)(S)OC[C@H]3O[C@@H](n4ccc(=O)[nH]c4=O)[C@H](O)[C@@H]3OP(=O)(S)OC[C@H]3O[C@@H](n4ccc(=O)[nH]c4=O)[C@H](O)[C@@H]3OP(=O)(S)OCC(O)COP(=O)(S)O[C@H]3[C@@H](O)[C@H](n4ccc(=O)[nH]c4=O)O[C@@H]3COP(=O)(S)O[C@H]3[C@@H](O)[C@H](n4ccc(=O)[nH]c4=O)O[C@@H]3COP(=O)(S)O[C@H]3[C@@H](O)[C@H](n4ccc(N)nc4=O)O[C@@H]3COP(=O)(S)O[C@H]3[C@@H](O)[C@H](n4ccc5c(=O)[nH]c(N)nc54)O[C@@H]3COP(=O)(S)O[C@H]3[C@@H](O)[C@H](n4cnc5c(N)ncnc54)O[C@@H]3COP(=O)(S)O[C@H]3[C@@H](O)[C@H](n4ccc5c(=O)[nH]c(N)nc54)O[C@@H]3COP(=O)(S)O[C@H]3[C@@H](O)[C@H](n4ccc(N)nc4=O)O[C@@H]3COP(=O)(S)O[C@H]3[C@@H](O)[C@H](n4ccc5c(=O)[nH]c(N)nc54)O[C@@H]3COP(=O)(S)O[C@H]3[C@@H](O)[C@H](n4ccc(=O)[nH]c4=O)O[C@@H]3COP(=O)(S)O[C@H]3[C@@H](O)[C@H](n4ccc(N)nc4=O)O[C@@H]3COP(=O)(S)O[C@H]3[C@@H](O)[C@H](n4cnc5c(N)ncnc54)O[C@@H]3CO)[C@H]2O)c(=O)n1 (stereo partly specified)
Activity [3]: Active
Activity [4]: Dose-dependent effect
Activity [5]: Dose-dependent effect
Activity [6]: Dose-dependent effect
Activity [7]: Dose-dependent effect
Activity [8]: Dose-dependent effect
Activity [9]: Dose-dependent effect
Activity [10]: 337 pg/mL
Activity [11]: 256 pg/mL
Activity [12]: 266 pg/mL
Activity [13]: 4890 pg/mL
Activity [14]: 8980 pg/mL
Activity [15]: 395 pg/mL
Activity [16]: 51400 pg/mL
Activity [17]: 2580 pg/mL
Activity [18]: 196 pg/mL
Activity [19]: Active
Activity [20]: Active
Activity [21]: Active
Activity [22]: Active
Activity [23]: Active
Activity [24]: Active
Activity [25]: Active
Activity [26]: Active

Source: ChEMBL document CHEMBL1154352, “Toll-like receptor 7 selective synthetic oligoribonucleotide agonists: synthesis and structure-activity relationship studies” (J Med Chem, 2009)
